These results are taken from ChEMBL document CHEMBL5223167, “Synthesis of Novel Kidney-Type Glutaminase Allosteric Inhibitors Targeting the Critical Lys-320 Residue” (ACS Med Chem Lett, 2023).

The target of series [1] is Glutamate dehydrogenase 1, mitochondrial (Bos taurus) (UniProt P00366). Nature of the series: Inhibition of bovine GDH using glutamate as substrate preincubated for 0.5 hrs followed by substrate addition and further incubated for 1 hr in presence of NADP+ by EZMTT reagent based assay.
Chain of Glutamate dehydrogenase 1, mitochondrial (Bos taurus) (P00366 whole entry): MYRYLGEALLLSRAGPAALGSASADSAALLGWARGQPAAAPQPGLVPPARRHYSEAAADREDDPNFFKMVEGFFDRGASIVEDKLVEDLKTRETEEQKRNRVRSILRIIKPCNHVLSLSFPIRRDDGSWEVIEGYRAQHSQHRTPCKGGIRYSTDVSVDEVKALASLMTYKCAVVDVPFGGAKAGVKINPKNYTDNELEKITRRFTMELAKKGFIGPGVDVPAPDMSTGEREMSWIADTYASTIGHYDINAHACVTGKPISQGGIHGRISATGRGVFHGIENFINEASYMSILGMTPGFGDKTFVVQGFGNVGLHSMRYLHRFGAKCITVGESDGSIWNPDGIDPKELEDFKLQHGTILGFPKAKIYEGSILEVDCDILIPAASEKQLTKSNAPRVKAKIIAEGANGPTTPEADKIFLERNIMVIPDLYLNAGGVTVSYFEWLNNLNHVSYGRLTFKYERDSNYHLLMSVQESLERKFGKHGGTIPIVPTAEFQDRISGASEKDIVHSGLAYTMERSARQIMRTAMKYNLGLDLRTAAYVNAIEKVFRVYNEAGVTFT
Series [2] can be described thus: Stability of compound. Type of series: physicochemical.
A short description of series [3]: Metabolic stability in mouse liver microsomes assessed as parent compound remaining measured for 2 hrs by HPLC analysis. Type of series: ADME, Microsome. To be noted: read-out: Stability. In outline:
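Compound is incubated with mouse liver microsomes for 2 h. The parent level remaining is quantified by HPLC, with coumarin as the reference control.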
On the technique in general: Liver microsomes are vesicles of endoplasmic reticulum, rich in cytochrome P450 enzymes.

Series [4] in a line: Half life in ICR mouse at […], iv measured for 24 hrs by HPLC analysis. Type of series: ADME, organism-based. To be noted: in vivo.
The nature of series [5]: Clearance in ICR mouse at […], iv measured for 24 hrs by HPLC analysis. The series is classed as ADME, organism-based. The conditions noted are these: in vivo.
The test system of series [6] is HCT-116. Nature of the series: Antiproliferative activity against human HCT-116 cells assessed as growth rate at 1 uM measured after 2 to 24 hrs by EZMTT assay (reference value: 100%). Type of series: functional. The conditions noted are these: for growth at 1 µM: Homo sapiens, HCT-116, time 2-24 hrs, read-out: Activity.
Series [7] relates to HCT-116. Nature of the series: Antiproliferative activity against human HCT-116 cells assessed as growth rate at 3 uM measured after 2 to 24 hrs by EZMTT assay (reference value: 100%). The series is classed as functional. The conditions noted are these: for growth at 3 µM: Homo sapiens, HCT-116, time 2-24 hrs, read-out: Activity.
Series [8] relates to HCT-116. Nature of the series: Antiproliferative activity against human HCT-116 cells assessed as growth rate at 10 uM measured after 2 to 24 hrs by EZMTT assay (reference value: 100%). Type of series: functional. To be noted: for growth at 10 µM: Homo sapiens, HCT-116, time 2-24 hrs, read-out: Activity.
The subject of series [9] is A549. Nature of the series: Inhibition of colony formation in human A549 cells assessed as reduction in number and size of colonies incubated for 14 days by crystal violet staining based assay. The series is classed as functional, cell-based. The conditions noted are these: dose 1-5 µM, time 14.0 day.
For series [10], the system named is A549. Nature of the series: Induction of ROS production in human A549 cells at 5 to 10 uM incubated for 12 hrs by dichlorodihydro-fluorescein diacetate probe based fluorescence microscopic analysis. To be noted: dose 5-10 µM. Type of series: functional, cell-based.
Series [11] addresses T1, Glutaminase kidney isoform, mitochondrial (Homo sapiens, UniProt O94925).
T1 sequence (O94925 whole entry): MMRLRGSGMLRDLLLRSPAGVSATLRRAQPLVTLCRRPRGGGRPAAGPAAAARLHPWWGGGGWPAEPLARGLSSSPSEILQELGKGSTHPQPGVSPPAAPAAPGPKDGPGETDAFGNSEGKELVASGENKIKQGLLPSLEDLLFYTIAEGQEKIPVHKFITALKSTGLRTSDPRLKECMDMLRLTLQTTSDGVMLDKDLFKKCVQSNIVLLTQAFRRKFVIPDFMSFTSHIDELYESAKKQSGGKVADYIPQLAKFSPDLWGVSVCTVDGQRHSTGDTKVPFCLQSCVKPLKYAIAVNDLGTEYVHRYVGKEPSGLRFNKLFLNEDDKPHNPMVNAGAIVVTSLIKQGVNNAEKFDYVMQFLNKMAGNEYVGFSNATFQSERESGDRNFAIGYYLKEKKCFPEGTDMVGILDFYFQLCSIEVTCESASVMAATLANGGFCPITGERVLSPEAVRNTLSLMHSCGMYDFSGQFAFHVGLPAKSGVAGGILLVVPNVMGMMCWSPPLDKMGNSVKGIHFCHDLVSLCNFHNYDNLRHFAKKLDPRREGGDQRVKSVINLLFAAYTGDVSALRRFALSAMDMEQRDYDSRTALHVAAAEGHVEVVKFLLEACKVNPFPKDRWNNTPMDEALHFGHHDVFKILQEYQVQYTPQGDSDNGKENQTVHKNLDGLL
The experiment in a line: Inhibition of human KGA using glutamine as substrate preincubated for 0.5 hrs followed by substrate addition and measured after 4 hrs by EZMTT reagent based assay.

The species named for series [12] is Homo sapiens. Nature of the series: Binding affinity to alanine residue of human KGA K320A mutant assessed as covalent bond formation.
Series [13] concerns the target T2, Glutaminase kidney isoform, mitochondrial (Homo sapiens) (UniProt O94925).
T2 sequence (whole entry): T1 sequence (O94925 whole entry)
The experiment in a line: Covalent inhibition of wild type human KGA using glutamine as substrate at 10 uM preincubated for 0.5 hrs followed by substrate addition and measured after 4 hrs by EZMTT reagent based assay. The conditions noted are these: time 4.5 hrs. In outline:
(§1)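 Human KGA, either wild-type or the K320A mutant, is pre-incubated with or without compound at 10 μM before the enzyme activity assay.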

For series [14], the species on record is Homo sapiens. The experiment in a line: Covalent inhibition of human KGA K320A mutant using glutamine as substrate at 10 uM preincubated for 0.5 hrs followed by substrate addition and measured after 4 hrs by EZMTT reagent based assay. The conditions noted are these: time 4.5 hrs. In short, it runs like this: as §1
For series [15], the target named is T2, Glutaminase kidney isoform, mitochondrial (Homo sapiens). The experiment in a line: Inhibition of biotinylated N-[6-[4-[5-[[2-(2-pyridyl)acetyl]amino]-1,3,4-thiadiazol-2-yl]butyl]pyridazin-3-yl]-2-[3-(trifluoromethoxy)phenyl]acetamide binding to wild type human KGA at >300 nM by biomolecular interaction assay.
The species entered for series [16] is Homo sapiens. Nature of the series: Inhibition of biotinylated N-[6-[4-[5-[[2-(2-pyridyl)acetyl]amino]-1,3,4-thiadiazol-2-yl]butyl]pyridazin-3-yl]-2-[3-(trifluoromethoxy)phenyl]acetamide binding to human KGA K320A mutant by biomolecular interaction assay. To be noted: dose 0-3 µM.
Series [17] addresses T1, Glutaminase kidney isoform, mitochondrial. The experiment in a line: Binding affinity to wild type human KGA assessed as covalent bond formation by measuring dissociation constant by biomolecular interaction assay.
In series [18] the test system is HCT-116. The experiment in a line: Antiproliferative activity against human HCT-116 cells assessed as inhibition of cell growth by measuring fold improvement in IC50 incubated for 5 days by EZMTT assay relative to control. The series is classed as functional. To be noted: time 5 day.
A further series relates to H22. Nature of the series: Antiproliferative activity against mouse H22 cells assessed as inhibition of cell growth by measuring fold improvement in IC50 incubated for 5 days by EZMTT assay relative to control. Type of series: functional. The conditions noted are these: time 5 day.

Each structure is given as a SMILES string. pIC50, pKd: −log10 of the molar value. The source made the active and inactive calls. The rule behind the calls is not given here.

A word on the inhibition: it is the share of the control response that was lost under treatment. In the case of `C=C(C(=O)Nc1ccc(CCCCc2nnc(NC(=O)Cc3ccccn3)[se]2)nn1)c1cccc(OC(F)(F)F)c1`, the inhibition result in series [1] was “inactive”. The Stability result in [2] was “Unstable”.
The term half-life denotes the time in which the quantity being followed falls by half. A lower half-life goes with fast loss. As usually defined, the clearance is the volume of plasma or blood freed of the substance per unit of time. The term pIC50 denotes −log10 of the IC50, conventionally taken in molar units. A low value points to a high IC50. As a reminder, the pKd is the negative decadic logarithm of the Kd, by convention in mol/L. As to `O=C(/C=C/c1ccc2c(c1)OCO2)Nc1ccc(CCCCc2nnc(NC(=O)Cc3ccccn3)[se]2)nn1`, in series [3], the remaining at 2 h came out at 74%. This compound also showed a half-life in series [4] of 4.89 h. Moreover, the clearance in [5] was 327 mL/min/kg. The growth at 1 µM with HCT-116 [6] amounted to 14.3%. Further, the growth at 3 µM in the series on HCT-116 [7] worked out at 6%. Moreover, the growth at 10 µM in the series with HCT-116 [8] stood at 6.3%. Moreover, the inhibition entry in the series with A549 [9] was “Dose-Dependent Effect”; in series [13], 100%; in the series filed under Homo sapiens [16] it was “Dose-Dependent Effect”. Besides, the outcome in the series on A549 [10] was Active. Further, the pIC50 in series [11] is 7.30. Besides, the inhibition entry (in series [1]; in the series listed under Homo sapiens [14]) was “inactive” throughout. For the same compound, the result in the series filed under Homo sapiens [12] was inactive. In addition, the inhibition result in [15] is “Active”. In series [17], the pKd was ≥ 12.00. For the same compound, the Stability entry in series [2] is reported as “Stable”.
On to `C=CC(=O)Nc1ccc(CCCCc2nnc(NC(=O)Cc3ccccn3)s2)nn1`, for which the inhibition entry in [1] is “inactive”. The Stability entry in series [2] is on record as “Unstable”.
As for `O=C(/C=C/c1ccc2c(c1)OCO2)Nc1ccc(CCCCc2nnc(NC(=O)Cc3ccccn3)s2)nn1`, the remaining at 2 h in series [3] was 83%. For the same compound, in [4], the half-life was 3.37 h. This compound had a clearance in series [5] of 582 mL/min/kg. Moreover, the “fold change (FC)” value with HCT-116 [18] stood at 3; in the series with H22, 30. For the same compound, the growth at 1 µM in the series on HCT-116 [6] was found to be 11.9%. The growth at 3 µM in the series on HCT-116 [7] turned out to be 7.6%. The growth at 10 µM with HCT-116 [8] turned out to be 6.1%. The inhibition entry with A549 [9] is “Dose-Dependent Effect”; in series [13] it was 100%; in the series listed under Homo sapiens [16] it was “Dose-Dependent Effect”. In addition, in the series with A549 [10], the result was Active. In addition, in series [11], the pIC50 is 7.55. The inhibition entry (in [1]; in the series listed under Homo sapiens [14]) was “inactive” each time. In addition, the outcome in the series filed under Homo sapiens [12] was inactive. The inhibition entry in series [15] is “Active”. In addition, the pKd in [17] is ≥ 12.00. The Stability entry in series [2] is “Stable”.
On to `C=CC(=O)Nc1ccc(CCCCc2nnc(NC(=O)Cc3cc4ccccc4n3C)s2)nn1`, for which the inhibition result in series [1] is “inactive”. Also, the Stability entry in series [2] is listed as “Unstable”.
Regarding `O=c1ccc2ccccc2o1` [COUMARIN], the remaining at 2 h in series [3] was determined as 61%.
On to `C=CC(=O)Nc1ccc(CCCCc2nnc(NC(=O)Cc3ccccn3)[se]2)nn1`, for which, in series [1], the inhibition result is “inactive”. In addition, in series [2], the Stability result is “Unstable”.
Consider `O=C(/C=C/c1cc(F)ccc1F)Nc1ccc(CCCCc2nnc(NC(=O)Cc3ccccn3)[se]2)nn1`, for which the inhibition entry in [1] was “inactive”. Further, in series [2], the Stability result is recorded as “Unstable”.
As to `O=C(Cc1cccc(OC(F)(F)F)c1)Nc1ccc(CCCCc2nnc(NC(=O)Cc3ccccn3)s2)nn1`, the Activity with HCT-116 [6] (time 2-24 hrs) was found to be 19.1%; in the series on HCT-116 [7] (time 2-24 hrs) it was 17%; with HCT-116 [8] (time 2-24 hrs), 14.1%. Moreover, in [1], the inhibition result is “inactive”.
